Experimental data from ChEMBL document CHEMBL1125566, “N-methylcarbamate derivatives of ellipticine and olivacine with cytotoxic activity against four human lung cancer cell lines” (J Med Chem, 1992).

Legend:
Type in all cases: functional, cell-based
NCI-H460 [1] = test: Cytotoxicity against H 460 human lung cancer cell line
Summary of the method: (§1)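 Non-SCLC adherent cells, grown in RPMI 1640 at 37 °C under 5% CO2, trypsinized, resuspended in RPMI-1640/2% FBS, and plated at 2500 cells/well. Drug (DMSO, then BSA and phosphate buffer dilutions) applied for 1 h, then centrifuged and washed twice. Cells were kept 4 days at 37 °C, given MTT for 4 h, formazan dissolved in DMSO, and read at 540 nm. IC50 is the concentration giving 50% growth inhibition.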

NCI-H417 [2] = test: Cytotoxicity against N 417 human lung cancer cell line
Summary of the method: (§2)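 SCLC floating cultures, grown in RPMI 1640 at 37 °C under 5% CO2, disaggregated by gentle pipetting, collected by sedimentation, and plated at 8000 cells/well. Drug (DMSO, then BSA and phosphate buffer dilutions) applied for 1 h, then centrifuged and washed twice with RPMI 1640. After 4 days at 37 °C, MTT was added for 4 h and formazan in DMSO read at 540 nm. IC50 is 50% growth inhibition.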

NCI-H358 [3] = test: Cytotoxicity against H 358 human lung cancer cell line; summary of the method: as §1
NCI-H69 [4] = test: Cytotoxicity against H69 human lung cancer cell line; summary of the method: as §2
NCI-H358 [5] = test: Compound was evaluated for inhibitory activity against H 358 human lung cancer cell line; summary of the method: as §1
NCI-H460 [6] = test: Compound was evaluated for inhibitory activity against H 460 human lung cancer cell line; summary of the method: as §1
NCI-H417 [7] = test: Compound was evaluated for inhibitory activity against N 417 human lung cancer cell line; summary of the method: as §2
NCI-H69 [8] = test: Compound was evaluated for inhibitory activity against H69 human lung cancer cell line; summary of the method: as §2

| SMILES | IC50 (NCI-H460 [1]) [µM] | IC50 (NCI-H417 [2]) [µM] | IC50 (NCI-H358 [3]) [µM] | IC50 (NCI-H69 [4]) [µM] | IC50 (NCI-H358 [5]) [µM] | IC50 (NCI-H460 [6]) [µM] | IC50 (NCI-H417 [7]) [µM] | IC50 (NCI-H69 [8]) [µM] |
| --- | --- | --- | --- | --- | --- | --- | --- | --- |
| CNC(=O)OCc1c2ccncc2c(C)c2c1[nH]c1ccc(OC)cc12 | 0.06 | 0.09 | 0.1 | 0.22 | – | – | – | – |
| Cc1c2cnccc2c(CO)c2[nH]c3ccc(O)cc3c12 | 0.95 | 1.8 | 1.5 | 1.6 | – | – | – | – |
| COc1ccc2[nH]c3c(C)c4ccnc(C=O)c4cc3c2c1 | – | – | – | – | 1.5 | 1.8 | 0.9 | 1.8 |
| CNC(=O)OCc1nccc2c(C)c3[nH]c4ccc(OC)cc4c3cc12 | 0.07 | 0.1 | 0.11 | 0.14 | – | – | – | – |
| CNC(=O)OCc1c2cnccc2c(C)c2[nH]c3ccc(OC)cc3c12 | 0.02 | 0.04 | 0.09 | 0.17 | – | – | – | – |
| COc1ccc2[nH]c3c(C)c4ccnc(CO)c4cc3c2c1 | 1.9 | 1.3 | 1.3 | 1.3 | – | – | – | – |
| COc1ccc2[nH]c3c(C)c4ccnc(COC(C)=O)c4cc3c2c1 | 1.7 | 2.8 | 2 | 1.4 | – | – | – | – |
| CNC(=O)OCc1c2ccncc2c(C)c2c1[nH]c1ccccc12 | 0.17 | 0.33 | 0.19 | 0.86 | – | – | – | – |
| Cc1c2ccncc2c(C)c2c1[nH]c1ccc(O)cc12 | 2.8 | 3.5 | 5.8 | 1.7 | – | – | – | – |
| Cc1nccc2c(C)c3[nH]c4ccccc4c3cc12 | – | – | – | – | 2.3 | 1.8 | 3.4 | 1.7 |
| COc1ccc2[nH]c3c(C)c4ccnc(C)c4cc3c2c1 | – | – | – | – | 2.1 | 2.1 | 1.8 | 1.2 |
| COc1cccc2c1C(=O)c1c(O)c3c(c(O)c1C2=O)C[C@@](O)(C(=O)CO)C[C@@H]3O[C@H]1C[C@H](N)[C@H](O)[C@H](C)O1 [DOXORUBICIN] | – | – | – | – | 0.62 | 0.23 | 0.23 | 0.87 |
| Cc1c2ccncc2c(C)c2c1[nH]c1ccccc12 [ELLIPTECINE] | – | – | – | – | 0.2 | 0.51 | 0.87 | 1.8 |
| Cc1c2cc[n+](C)cc2c(C)c2c1[nH]c1ccc(O)cc12 [ELLIPTINIUM] | – | – | – | – | > 48 | > 48 | > 48 | > 48 |
